The results in this text go back to ChEMBL document CHEMBL1152183, “Structure-activity relationships of 3-substituted N-benzhydryl-nortropane analogs as nociceptin receptor ligands for the treatment of cough” (Bioorg Med Chem Lett, 2008).

Assay [1] has as its target T1, Nociceptin receptor (Homo sapiens, UniProt P41146). In words: Displacement of [125I][Tyr14]nociceptin FQ from human cloned nociceptin receptor expressed in CHO cells. The assay is classed as cell-based. An outline of the steps: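 Competition binding on CHO cell membranes expressing cloned human nociceptin receptor, radioligand [125I][Tyr14]nociceptin FQ; Ki determined from dose–response curves.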
For orientation: In a radioligand displacement assay an active substance lowers the binding of a labelled ligand.

For the next assay, the target named is Mu-type opioid receptor (Homo sapiens, UniProt P35372). Kind of assay: Displacement of [3H]diprenorphine from human mu opioid receptor expressed in CHO cells. The assay is classed as cell-based. An outline of the steps:
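CHO cell membranes expressing human opioid receptor; [3H]-diprenorphine as radioligand; Ki determined from dose–response curves.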

The species named for assay [2] is Homo sapiens. Kind of assay: Selectivity for human cloned nociceptin receptor over human mu opioid receptor.
The species named for assay [3] is Homo sapiens. In words: Selectivity for human cloned nociceptin receptor over human delta opioid receptor.
The species named for assay [4] is Homo sapiens. Kind of assay: Selectivity for human cloned nociceptin receptor over human kappa opioid receptor.
For assay [5], the target named is T1, Nociceptin receptor. In words: Agonist activity at human cloned nociceptin receptor expressed in CHO cells assessed as stimulation of [35S]GTPgammaS binding. The assay is classed as functional, cell-based. An outline of the steps:
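Membranes from cells transfected with nociceptin receptor; agonism measured as enhancement of [35S]GTPγS binding in presence of GDP; EC50 derived.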

In assay [6] the target is T1, Nociceptin receptor. In words: Agonist activity at human cloned nociceptin receptor expressed in CHO cells assessed as stimulation of [35S]GTPgammaS binding at 5.5 uM. The assay is classed as functional, cell-based. (GTPγS resists hydrolysis and so accumulates on activated G proteins.)
For assay [7], the system named is Cavia porcellus. In words: Antitussive activity in guinea pig assessed as suppression of capsaicin-induced cough at 0.3 mg/kg, po. The assay is classed as functional.
Assay [8] addresses T1, Nociceptin receptor. In words: Agonist activity at human cloned nociceptin receptor expressed in CHO cells assessed as stimulation of [35S]GTPgammaS binding at 10 uM. The assay is classed as functional, cell-based.
The species named for assay [9] is Cavia porcellus. Kind of assay: Antitussive activity in guinea pig assessed as suppression of capsaicin-induced cough after 2 hrs. The assay is classed as functional. An outline of the steps:
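Guinea pig capsaicin-induced cough model; oral dosing; cough suppression read 2 h after dosing relative to placebo; ED50 derived.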

SMILES strings stand for the structures.

Chain of Mu-type opioid receptor (P35372 whole entry): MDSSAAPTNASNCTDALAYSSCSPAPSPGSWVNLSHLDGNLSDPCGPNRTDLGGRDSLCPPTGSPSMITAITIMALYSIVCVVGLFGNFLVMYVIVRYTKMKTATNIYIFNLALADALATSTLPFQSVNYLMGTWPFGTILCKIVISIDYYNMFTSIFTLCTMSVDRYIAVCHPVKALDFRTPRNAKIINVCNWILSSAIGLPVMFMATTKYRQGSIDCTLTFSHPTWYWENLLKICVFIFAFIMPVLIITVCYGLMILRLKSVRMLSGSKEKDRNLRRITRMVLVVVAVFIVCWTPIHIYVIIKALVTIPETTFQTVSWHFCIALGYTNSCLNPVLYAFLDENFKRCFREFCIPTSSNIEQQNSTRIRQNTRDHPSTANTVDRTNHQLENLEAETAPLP
T1 sequence (P41146 whole entry): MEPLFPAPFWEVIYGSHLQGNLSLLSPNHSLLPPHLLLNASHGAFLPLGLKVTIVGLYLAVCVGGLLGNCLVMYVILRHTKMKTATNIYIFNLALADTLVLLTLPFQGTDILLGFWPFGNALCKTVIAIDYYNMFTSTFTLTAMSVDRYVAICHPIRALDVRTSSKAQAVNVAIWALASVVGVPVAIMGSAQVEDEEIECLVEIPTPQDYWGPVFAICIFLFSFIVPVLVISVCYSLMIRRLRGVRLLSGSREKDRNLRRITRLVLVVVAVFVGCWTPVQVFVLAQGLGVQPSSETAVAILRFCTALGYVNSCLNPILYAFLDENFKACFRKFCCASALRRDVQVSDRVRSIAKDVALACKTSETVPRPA

In turn, `CC(=O)NC[C@@]1(c2ccc(N3CCCCC3)cn2)C[C@H]2CC[C@@H](C1)N2C(c1ccccc1Cl)c1ccccc1Cl` gave a Ki on Nociceptin receptor [1] of 99 nM.

On to `NC[C@@]1(c2ccccc2)C[C@H]2CC[C@@H](C1)N2C(c1ccccc1Cl)c1ccccc1Cl`, for which the Ki was found to be 6 nM at Nociceptin receptor [1] and 674 nM on Mu-type opioid receptor. Also, the fold change (FC) was determined as 112 in the assay filed under Homo sapiens [2], 300 in the assay listed under Homo sapiens [3] and 30 in the assay filed under Homo sapiens [4].

With `CN(C)C[C@@]1(c2ccccc2)C[C@H]2CC[C@@H](C1)N2C(c1ccccc1Cl)c1ccccc1Cl`, the Ki at Nociceptin receptor [1] is 17 nM; on Mu-type opioid receptor, 1490 nM. Moreover, the fold change (FC) worked out at 300 in the assay listed under Homo sapiens [3] and 31 in the assay listed under Homo sapiens [4]. On Nociceptin receptor [5], the EC50 came to 483 nM. The Activity at Nociceptin receptor [6] came to 104%; in the assay with Cavia porcellus [7], 36%.

For `CCNC[C@@]1(c2cccc(OC)n2)C[C@H]2CC[C@@H](C1)N2C(c1ccccc1Cl)c1ccccc1Cl`, the inhibition constant (Ki) on Nociceptin receptor [1] was 20 nM; at Mu-type opioid receptor, 442 nM.

Regarding `CN(C)C[C@@]1(Cc2ccccc2)C[C@H]2CC[C@@H](C1)N2C(c1ccccc1Cl)c1ccccc1Cl`, the affinity on Nociceptin receptor [1] corresponds to a Ki of 55 nM.

On to `NC[C@@]1(c2cccnc2)C[C@H]2CC[C@@H](C1)N2C(c1ccccc1Cl)c1ccccc1Cl`, for which, at Nociceptin receptor [1], the Ki came to 82 nM.

On to `CN(C)C[C@@]1(c2ccccn2)C[C@H]2CC[C@@H](C1)N2C(c1ccccc1Cl)c1ccccc1Cl`, for which the Ki was 7 nM on Nociceptin receptor [1] and 785 nM at Mu-type opioid receptor. Moreover, the fold change (FC) in the assay filed under Homo sapiens [2] was determined as 75. The 50% effective concentration (EC50) at Nociceptin receptor [5] worked out at 156 nM.

With `COC(=O)NC[C@@]1(c2ccccc2)C[C@H]2CC[C@@H](C1)N2C(c1ccccc1Cl)c1ccccc1Cl`, the Ki was 20 nM at Nociceptin receptor [1] and 905 nM at Mu-type opioid receptor.

As to `NC[C@@]1(c2ccccn2)C[C@H]2CC[C@@H](C1)N2C(c1ccccc1Cl)c1ccccc1Cl`, the Ki on Nociceptin receptor [1] was determined as 7 nM; on Mu-type opioid receptor, 617 nM. Also, the fold change (FC) stood at 75 in the assay filed under Homo sapiens [2], 300 in the assay filed under Homo sapiens [3] and 35 in the assay filed under Homo sapiens [4].

`NC[C@@]1(c2cccc(F)n2)C[C@H]2CC[C@@H](C1)N2C(c1ccccc1Cl)c1ccccc1Cl` came in with a Ki on Nociceptin receptor [1] of 29 nM.

Consider `NC[C@@]1(Cc2ccccc2)C[C@H]2CC[C@@H](C1)N2C(c1ccccc1Cl)c1ccccc1Cl`, for which the results for the Ki at Nociceptin receptor [1] and at Mu-type opioid receptor were 11 nM and 1340 nM, respectively. Besides, the fold change (FC) in the assay filed under Homo sapiens [2] came out at 121; in the assay filed under Homo sapiens [3], 300; in the assay filed under Homo sapiens [4], 33.

Turning to `COc1cccc([C@]2(CNC(C)=O)C[C@H]3CC[C@@H](C2)N3C(c2ccccc2Cl)c2ccccc2Cl)n1`, the Ki at Nociceptin receptor [1] was found to be 4 nM; on Mu-type opioid receptor it was 251 nM.

For `Cc1cccnc1[C@]1(CN)C[C@H]2CC[C@@H](C1)N2C(c1ccccc1Cl)c1ccccc1Cl`, the Ki at Nociceptin receptor [1] stood at 50 nM.

Turning to `CC(=O)NC[C@@]1(c2ccccn2)C[C@H]2CC[C@@H](C1)N2C(c1ccccc1Cl)c1ccccc1Cl`, the inhibitory constant (Ki) at Nociceptin receptor [1] stood at 5 nM; at Mu-type opioid receptor, 374 nM. In the assay listed under Homo sapiens [2], this molecule showed a fold change (FC) of 75.

Turning to `CC(=O)N(C)C[C@@]1(c2ccccc2)C[C@H]2CC[C@@H](C1)N2C(c1ccccc1Cl)c1ccccc1Cl`, the Ki at Nociceptin receptor [1] is 210 nM; on Mu-type opioid receptor, 2620 nM. Besides, the fold change (FC) in the assay filed under Homo sapiens [2] was 13.

Take `CC(=O)NC[C@@]1(c2ncccc2C)C[C@H]2CC[C@@H](C1)N2C(c1ccccc1Cl)c1ccccc1Cl`: the affinity at Nociceptin receptor [1], expressed as Ki, was 173 nM.

For `COc1cccc([C@]2(CN)C[C@H]3CC[C@@H](C2)N3C(c2ccccc2Cl)c2ccccc2Cl)n1`, the Ki at Nociceptin receptor [1] is 11 nM; on Mu-type opioid receptor, 123 nM. Also, the figures for the fold change (FC) in the assay listed under Homo sapiens [3] and in the assay listed under Homo sapiens [4] were 300 and 36, respectively.

As to `Fc1ccc2c(c1)[C@]1(CN2)C[C@H]2CC[C@@H](C1)N2C(c1ccccc1Cl)c1ccccc1Cl`, the Ki at Nociceptin receptor [1] was 39 nM; at Mu-type opioid receptor it was 1710 nM.

Regarding `CC(=O)NC[C@@]1(Cc2ccccc2)C[C@H]2CC[C@@H](C1)N2C(c1ccccc1Cl)c1ccccc1Cl`, the inhibition constant (Ki) on Nociceptin receptor [1] came to 12 nM; at Mu-type opioid receptor, 458 nM. Moreover, the fold change (FC) in the assay filed under Homo sapiens [3] amounted to 300; in the assay filed under Homo sapiens [4] it was 34.

As to `Cc1ccc2c(c1)[C@]1(CN2)C[C@H]2CC[C@@H](C1)N2C(c1ccccc1Cl)c1ccccc1Cl`, the figures for the inhibition constant Ki on Nociceptin receptor [1] and at Mu-type opioid receptor were 74 nM and 998 nM, respectively.

As to `CC(=O)NC[C@@]1(Cc2ccc(F)cc2)C[C@H]2CC[C@@H](C1)N2C(c1ccccc1Cl)c1ccccc1Cl`, the Ki at Nociceptin receptor [1] turned out to be 15 nM; at Mu-type opioid receptor it was 782 nM. The EC50 at Nociceptin receptor [5] stood at 129 nM. The values for the Activity on Nociceptin receptor [8] and in the assay on Cavia porcellus [7] were 124% and 23%, respectively.

Turning to `Clc1ccccc1C(c1ccccc1Cl)N1[C@@H]2CC[C@H]1C[C@@]1(CNc3ccccc31)C2`, the Ki at Nociceptin receptor [1] stood at 50 nM; at Mu-type opioid receptor it was 1200 nM.

Regarding `CC(=O)NC[C@@]1(c2ccccc2)C[C@H]2CC[C@@H](C1)N2C(c1ccccc1Cl)c1ccccc1Cl`, the Ki on Nociceptin receptor [1] was determined as 20 nM; at Mu-type opioid receptor it was 777 nM. Moreover, the fold change (FC) in the assay listed under Homo sapiens [3] is 300; in the assay filed under Homo sapiens [4] it was 32. Also, the EC50 at Nociceptin receptor [5] amounted to 269 nM. In addition, at Nociceptin receptor [8], the Activity was found to be 122%. Moreover, in the assay filed under Cavia porcellus [9], the ED50 turned out to be 0.19 mg/kg.

On Nociceptin receptor [1], `NC[C@@]1(c2ncccc2CN2CCCCC2)C[C@H]2CC[C@@H](C1)N2C(c1ccccc1Cl)c1ccccc1Cl` yielded a Ki of 245 nM.

On to `Clc1ccccc1C(c1ccccc1Cl)N1[C@@H]2CC[C@H]1C[C@](CN1CCCC1)(c1ccccc1)C2`, for which the Ki came out at 70 nM on Nociceptin receptor [1] and 4170 nM at Mu-type opioid receptor.

As for `O=C1CCCN1C[C@@]1(c2ccccc2)C[C@H]2CC[C@@H](C1)N2C(c1ccccc1Cl)c1ccccc1Cl`, the affinity on Nociceptin receptor [1] corresponds to a Ki of 68 nM.

On to `CNC[C@@]1(c2ccccc2)C[C@H]2CC[C@@H](C1)N2C(c1ccccc1Cl)c1ccccc1Cl`, for which the Ki at Nociceptin receptor [1] is 10 nM; on Mu-type opioid receptor, 566 nM.

For the molecule `O=C1CCCN1C[C@@]1(Cc2ccccc2)C[C@H]2CC[C@@H](C1)N2C(c1ccccc1Cl)c1ccccc1Cl`, the Ki on Nociceptin receptor [1] came out at 336 nM.

In the case of `CCNC[C@]1(Cc2ccccc2)C[C@H]2CC[C@@H](C1)N2C(c1ccccc1Cl)c1ccccc1Cl`, the Ki on Nociceptin receptor [1] was 39 nM.

As to `Clc1ccccc1C(c1ccccc1Cl)N1[C@@H]2CC[C@H]1C[C@@](Cc1ccccc1)(CN1CCCC1)C2`, the affinity on Nociceptin receptor [1], expressed as Ki, was 116 nM.

`CC(=O)NC[C@@]1(C2CCCCN2)C[C@H]2CC[C@@H](C1)N2C(c1ccccc1Cl)c1ccccc1Cl` (stereo not given in full): the Ki at Nociceptin receptor [1] came out at 27 nM.

As to `CC(=O)NC[C@@]1(c2ncccc2CN2CCCCC2)C[C@H]2CC[C@@H](C1)N2C(c1ccccc1Cl)c1ccccc1Cl`, the Ki on Nociceptin receptor [1] was found to be 670 nM; at Mu-type opioid receptor it was 758 nM.

`CC(=O)NC[C@@]1(c2ccc(Br)cn2)C[C@H]2CC[C@@H](C1)N2C(c1ccccc1Cl)c1ccccc1Cl`: the Ki was 27 nM on Nociceptin receptor [1] and 752 nM at Mu-type opioid receptor.

With `COc1ccc([C@]2(CNC(C)=O)C[C@H]3CC[C@@H](C2)N3C(c2ccccc2Cl)c2ccccc2Cl)cc1`, the Ki was determined as 118 nM on Nociceptin receptor [1] and 2410 nM at Mu-type opioid receptor.

As to `COc1ccc([C@]2(CNC(C)=O)C[C@H]3CC[C@@H](C2)N3C(c2ccccc2Cl)c2ccccc2Cl)nc1`, the Ki at Nociceptin receptor [1] was determined as 62 nM; at Mu-type opioid receptor, 3450 nM.

As to `CC(=O)NC[C@@]1(c2cccnc2)C[C@H]2CC[C@@H](C1)N2C(c1ccccc1Cl)c1ccccc1Cl`, affinity at Nociceptin receptor [1] was put at a Ki of 35 nM.

Consider `CCNC[C@@]1(c2ccccn2)C[C@H]2CC[C@@H](C1)N2C(c1ccccc1Cl)c1ccccc1Cl`, for which the Ki worked out at 6 nM at Nociceptin receptor [1] and 743 nM at Mu-type opioid receptor. The same molecule came in with a fold change (FC) in the assay listed under Homo sapiens [2] of 75.

`Fc1ccc(C[C@]2(CN3CCCC3)C[C@H]3CC[C@@H](C2)N3C(c2ccccc2Cl)c2ccccc2Cl)cc1` yielded a Ki on Nociceptin receptor [1] of 58 nM.

In the case of `CC(=O)NC[C@@]1(c2cccc(F)n2)C[C@H]2CC[C@@H](C1)N2C(c1ccccc1Cl)c1ccccc1Cl`, the Ki at Nociceptin receptor [1] amounted to 24 nM; on Mu-type opioid receptor, 1280 nM.

`NC[C@@]1(Cc2ccc(F)cc2)C[C@H]2CC[C@@H](C1)N2C(c1ccccc1Cl)c1ccccc1Cl`: the Ki was 34 nM on Nociceptin receptor [1] and 1410 nM at Mu-type opioid receptor. The EC50 on Nociceptin receptor [5] came to 124 nM. In addition, the Activity at Nociceptin receptor [6] worked out at 87%.

At Nociceptin receptor [1], `NC[C@@]1(C2CCCCN2)C[C@H]2CC[C@@H](C1)N2C(c1ccccc1Cl)c1ccccc1Cl` (stereo not given in full) gave a Ki of 17 nM.

For the molecule `CN(C)C[C@@]1(c2cccc(F)n2)C[C@H]2CC[C@@H](C1)N2C(c1ccccc1Cl)c1ccccc1Cl`, the Ki at Nociceptin receptor [1] came to 104 nM; at Mu-type opioid receptor it was 3980 nM.

For the molecule `CC(=O)NC[C@@]1(c2ccc(F)cc2)C[C@H]2CC[C@@H](C1)N2C(c1ccccc1Cl)c1ccccc1Cl`, the values for the Ki on Nociceptin receptor [1] and on Mu-type opioid receptor were 31 nM and 2110 nM, respectively. This molecule also came in with a fold change (FC) in the assay filed under Homo sapiens [2] of 68.

What is called Ki is a measure of affinity in units of concentration, obtained from inhibition or displacement. High values mean lower affinity, low ones higher affinity. A word on the EC50: it is the midpoint of the concentration-response curve. Broadly, the ED50 is the midpoint of the dose-response relation.
